Screening results from PubChem BioAssay.
PHOSPHO1 inh: blocks human PHOSPHO1 phosphatase activity. Q8TCT1. recombinant PHOSPHO1, absorbance phosphatase assay. inhibition, % at 13.3 µM. actives 1.1% (n = 290,000). AID 1565; in the data active = inhibition above about 60%
Target sequence (Q8TCT1 whole entry, looked up): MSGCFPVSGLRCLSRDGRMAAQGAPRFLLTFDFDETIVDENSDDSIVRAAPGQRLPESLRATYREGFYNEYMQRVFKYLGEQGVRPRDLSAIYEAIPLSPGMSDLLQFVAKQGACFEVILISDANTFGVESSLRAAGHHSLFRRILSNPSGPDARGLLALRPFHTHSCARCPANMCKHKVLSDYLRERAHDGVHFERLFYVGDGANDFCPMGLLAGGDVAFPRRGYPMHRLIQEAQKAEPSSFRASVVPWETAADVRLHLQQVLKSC
HSF1 inhib: HSF1 inhibition. NIH3T3-HGL HSE-luciferase, MG132-induced, luminescence 8 h; active compounds read low. activity change, negative = inhibition, % at 7.5 µM (by protocol). actives 0.77% (n = 300,000);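 active = more than half of replicate wells show activity change below -50%, luminescence cut by over half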;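 also: luciferase reports HSF-1 transcriptional activity via heat shock element; 0% = median of DMSO wells and -100% = zero luminescence signal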
AI-2 QS mod: modulates the Vibrio harveyi AI-2 quorum sensing system; Vibrio harveyi JMH597 AI-2 luminescence/OD600 ratio, 9 h; active compounds read low; strain lacks LuxN and CqsS sensors; 0 = neutral-control median; activity change, % at 7.5 µM; actives 0.4% (n = 300,000); AID 2094; in the data active = activity change below about -75%, passing the limit was not always enough;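 also: luminescence divided by OD600 gain over 9 h not by final OD600 alone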
ALR H2O2 inh: blocks human ALR sulfhydryl oxidase activity; purified ALR, DTT oxidation, H2O2 HRP-luminol luminescence; inhibition, % (concentration not given with the values); AID 485317; actives 3.8% (n = 290,000);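 active = mean replicate inhibition above about 79%, with every replicate also reaching it, limit read from the data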
Target sequence (P55789 whole entry, looked up): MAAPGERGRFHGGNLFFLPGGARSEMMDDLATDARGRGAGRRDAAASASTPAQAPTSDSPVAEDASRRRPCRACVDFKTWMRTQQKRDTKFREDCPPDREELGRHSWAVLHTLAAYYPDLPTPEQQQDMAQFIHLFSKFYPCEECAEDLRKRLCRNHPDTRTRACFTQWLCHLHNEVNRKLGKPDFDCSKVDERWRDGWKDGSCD
HSF-1 act: increases HSF-1 driven luciferase reporter signal; NIH3T3-HGL HSF-1 luciferase reporter, MG132, 8 h; 100% = twice DMSO control signal; activation, % at 9 µM; actives 1.7% (n = 300,000); AID 504408;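 active = mean replicate activation of at least 50% with a set share of replicates each reaching 50%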;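 also: 0% = median of the neutral control wells and 100% = twice that signal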
core dimer inh: HCV core protein dimerization inhibition; TR-FRET GST/Flag-core106 dimerization, 1536-well; inhibition, % at 5 µM; actives 0.33% (n = 300,000);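 active = inhibition above the mean of all tested compounds plus 3 SD, set per screening campaign, cut at about 45% in these data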
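Material: Tagged HCV core106 pair (GST and Flag) | Amount: GST-core106 13.5 nM, Flag-core106 17 nM | Medium: KF-containing HEPES buffer, pH 7.45, DTT, CHAPS, BSA | Reagent: Eu donor and XL665 acceptor anti-tag antibodies | Schedule: 4 h at 22.5 °C | Technique: Time-resolved FRET, ex 340 nm, em 617 and 671 nm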
An asterisk follows results filed as active; x = not tested or not shown. Sampled rows, rich in hits. Any-hit rate of the full collection: about 6.8%.

SMILES | PHOSPHO1 inh | HSF1 inhib | AI-2 QS mod | ALR H2O2 inh | HSF-1 act | core dimer inh
CNC(=S)N1CCC(NC(=O)C(Cc2ccccc2)NC(C)=O)CC1 (stereo not drawn) | 0 | -8 | 23 | 0 | -3 | -6
Cc1nc(SCC(=O)c2ccccc2)c(C#N)c(-c2ccco2)c1C(=O)NCc1ccco1 | 25 | 52 | 16 | x | 76* | 11
O=C1C(=O)N(c2ccccn2)C(c2cccc(F)c2)/C1=C(/O)c1ccccc1 (stereo not drawn) | 18 | 2 | 6 | 5 | 5 | 3
Cc1ccccc1-n1ncc(C(C)NC(=O)c2ccco2)c1C (stereo not drawn) | 40 | 7 | -7 | 4 | 12 | 3
CCOC(=O)c1c(CCl)nc2ccccc2c1-c1ccccc1 | -110 | -2 | 0 | 96* | -14 | 7
COc1cc(OC)cc(C(=O)NNC(=O)c2ccccn2)c1 | -12 | -10 | 10 | -6 | -12 | -7
COc1ccc(C(=O)CC(=O)Nc2ccc([N+](=O)[O-])cc2)cc1 | 34 | 7 | -90* | 3 | 20 | 3
CC(=O)c1ccc(N2CCN(c3ccccc3O)CC2)c([N+](=O)[O-])c1 | -4 | -2 | 19 | 99* | 4 | 14
Fc1ccc(NC(=S)Nc2ccc(Br)cc2)cc1 | -10 | 16 | 5 | x | 13 | -5
Oc1ccc(/C=N/Nc2cc(N3CCOCC3)nc(N3CCOCC3)n2)cc1 | x | -18 | 28 | 100* | -27 | -9
CC1(C)Cc2c(sc(NC(=O)c3ccc4ncsc4c3)c2C(N)=O)C(C)(C)N1 | -7 | -53* | 15 | 13 | -54 | -7
O=[N+]([O-])c1ccc(C2CN=C(Nc3ccccc3)S2)cc1 (stereo not drawn) | 5 | 44 | -17 | -21 | 65* | 9
Cc1ccc2nc(CSc3nc(C)ccc3C#N)[nH]c2c1 | 100* | -59* | 21 | 74 | -65 | -48
CCCCNC(=O)COn1nnc2ccc(S(=O)(=O)N3CCOCC3)cc21 | x | -5 | 0 | -4 | 5 | -6
Cc1ccc(C2(c3ccc(C)cc3)CC2C(=O)NCc2cccnc2)cc1 (stereo not drawn) | 16 | -3 | 0 | -28 | 5 | 5
Nc1nc(SCC(=O)Nc2ccc([N+](=O)[O-])cc2Br)n[nH]1 | 0 | 20 | 6 | 48 | 58* | -2
CC1CCCC(NC(=O)C2CCN(S(=O)(=O)N3CCCCCC3)CC2)C1C (stereo not drawn) | 19 | -4 | 4 | -3 | -8 | -4
COC(=O)c1ccc(NC(=O)c2nc(S(=O)(=O)Cc3cccc(C)c3)ncc2Cl)cc1 | 9 | -86* | 21 | -1 | -88 | 0
CN=C(c1ccco1)n1c(=S)nc(-c2ccco2)n(C)c1=S | 89* | -1 | 9 | -11 | 8 | 20
Nc1nc(NCCc2ccccc2)nc(NCCO)c1[N+](=O)[O-] | 5 | 2 | 14 | -8 | 15 | 4
COc1ccc([C@@H]2CC(=O)c3c(O)cc(O[C@@H]4OC(CO[C@@H]5OC(C)[C@H](O)[C@H](O)C5O)[C@@H](O)[C@@H](O)C4O)cc3O2)cc1O (stereo partly drawn) | x | -1 | 16 | 6 | 1 | 8
CN(C)c1ccc(CN(C(=O)c2cc3ccccc3oc2=O)C2CCS(=O)(=O)C2)cc1 (stereo not drawn) | 45 | 7 | 22 | 89* | 6 | 3
O=C(CSc1ccc2nnc(CCNC(=O)c3ccccc3)n2n1)Nc1ccccc1F | -11 | x | 20 | -34 | x | 3
Cc1ccc(N(C(=O)c2snc(C(N)=O)c2N)C(CC(C)C)C(=O)NC2CCCC2)cc1 (stereo not drawn) | -16 | -8 | -23 | 2 | 3 | -6
CC[N+](C)(CC)CC(O)COCC1COc2ccccc2O1 (stereo not drawn) | 6 | 0 | 13 | -4 | 6 | -2
SMILES | PHOSPHO1 inh | HSF1 inhib | AI-2 QS mod | ALR H2O2 inh | HSF-1 act | core dimer inh
Cc1ccc(-n2cnc(N)c2C(=O)c2cccc([N+](=O)[O-])c2)cc1 | -25 | -15 | -13 | -1 | -10 | 4
COC(=O)c1c(NC(=O)CSc2ncnc3ccccc23)sc(C)c1C | x | 12 | 8 | 57 | 24 | 3
CC(C)CCN1CCN(Cc2ccc(N3CCNC3=O)cc2)CC1CCO (stereo not drawn) | 48 | 2 | 1 | x | -12 | -1
COc1cc(CNc2ncc(-c3ccc(Br)cc3)n2C)cc(OC)c1OC | -8 | 0 | -7 | 91* | 10 | 7
CC(O/N=C\c1ccccc1O)C(=O)Nc1ccccc1C(=O)N1CCOCC1 (stereo not drawn) | -7 | -58* | 34 | 3 | -69 | -12
C(=C\c1ccccc1)/CSc1nnc(-c2ccccc2)n1Cc1ccco1 | 80* | 25 | 10 | 5 | 15 | 11
CCCC(c1nnnn1Cc1ccco1)N1CCN(c2ccccc2)CC1 (stereo not drawn) | 24 | x | 41 | 88* | x | 0
COc1ccc(C(=O)COC(=O)CCNS(=O)(=O)c2ccccc2)c(OC)c1 | x | 5 | 0 | -4 | 23 | 17
CCOC(=O)CN1C(=O)S/C(=C/c2ccc(N3CCCCC3)o2)C1=O | 101* | -3 | 7 | 17 | -7 | -7
CC(=O)Nc1ccc(S(=O)(=O)Nc2ccc(N3CCOCC3)cc2)cc1 | -25 | -5 | 4 | 82* | -1 | -3
Cc1ccc(OCC(=O)Nc2ccc(NC(=O)c3ccccc3)c(C)c2)cc1 | -12 | x | 39 | -15 | x | x
Cc1ccc(C(=O)N2c3ccccc3CC2C)o1 (stereo not drawn) | 47 | 32 | 10 | -1 | 54* | 4
COC(=O)c1ccc(CNC(=O)COC(=O)COc2ccc(OC)cc2)cc1 | 24 | -68* | 42 | -7 | -73 | 3
C/C(=N\NC(=O)c1ccc(N/N=C(\C)c2ccc(O)cc2)cc1)c1ccc(O)cc1 | 25 | 8 | 23 | x | 31 | -8
CCn1nnc(NC(=O)c2sc3ccccc3c2Cl)n1 | 1 | 43 | 46 | 0 | 74* | 5
Cc1c(-c2ccccc2)oc2c(C(=O)OCC(=O)Nc3ccc(F)cc3)cccc2c1=O | 21 | -7 | 17 | -12 | -8 | 13
CC(=O)Nc1cc(C(=O)N2CCCC2)ccc1Sc1ccc(C)cc1 | -4 | -10 | 33 | 0 | -12 | -2
O=C(Oc1cccc([N+](=O)[O-])c1)c1cc(-c2ccccc2)nc2ccccc12 | 23 | 56 | 7 | -1 | 75* | -4
CCOC(=O)CCCNS(=O)(=O)c1c(C)ccc2nsnc12 | -20 | -89* | 6 | x | -91 | 1
